Here are results for two compounds from ChEMBL document CHEMBL1154310, “Stereoselective synthesis and antimicrobial activity of benzofuran-based (1E)-1-(piperidin-1-yl)-N2-arylamidrazones” (2009).

Test [1] has as its system Aspergillus fumigatus. Nature of the test: Antifungal activity against Aspergillus fumigatus after 24 to 48 hrs by serial dilution technique. Format: functional. Put shortly:
(§1)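 MIC by serial dilution: DMSO solutions started at a maximum of 500 and were diluted twofold in succession. Each dilution was inoculated with the test organism, and inhibition zones were measured by agar diffusion.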

Test [2] has as its system Candida albicans. Kind of test: Antifungal activity against Candida albicans assessed as occurrence of cellular aggregation by microscopy. Format: functional, organism-based. Put shortly:
(§2)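 Agar cultures exposed to 100 of compound were examined directly by phase-contrast or bright-field microscopy with video-camera image analysis, at ×400 for multicellular and ×1000 for unicellular fungi.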

Test [3] relates to Candida albicans. Kind of test: Antifungal activity against Candida albicans after 24 to 48 hrs by serial dilution technique. Format: functional. Put shortly: as §1
Test [4] relates to Candida albicans. Kind of test: Antifungal activity against Candida albicans assessed as appearance of elongated and swollen cells at 100 uL by microscopy. It counts as functional, organism-based. Put shortly: as §2
The test system of test [5] is Aspergillus fumigatus. Nature of the test: Antifungal activity against Aspergillus fumigatus assessed as increase in thickness of hyphal cell wall and cell membrane by transmission electron microscopy. It counts as functional, organism-based. Put shortly:
(§3)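 Treated A. fumigatus and C. albicans were fixed, dehydrated and stained. Ultrastructure was then examined by transmission electron microscopy at 80 kV and 25,000 magnification.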

Test [6] deals with Candida albicans. Nature of the test: Ratio of compound to grisofulvin activity against Candida albicans at 5 mg/ml after 24 to 48 hrs by agar diffusion technique. Format: functional. On the technique in general: In agar diffusion tests the substance spreads into inoculated agar from a disc or well.
For test [7], the system named is Aspergillus fumigatus. Nature of the test: Antifungal activity against Aspergillus fumigatus at 5 mg/ml after 24 to 48 hrs by agar diffusion technique. Conditions: read-out: IZ. Format: functional. Put shortly:
(§4)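 Clinical fungal or yeast isolates were seeded on malt extract agar (pH 5.4). 1 cm holes received 100 of test solution at 5 mg/ml in DMSO, with DMSO control holes and griseofulvin as the standard. Plates sat 1 h at 4 °C, then were incubated at 28 °C. Zone diameters were measured at 24–48 h.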

In test [8] the test system is Aspergillus fumigatus. Kind of test: Antifungal activity against Aspergillus fumigatus assessed as distortion of cellular sub-organs by transmission electron microscopy. Format: functional, organism-based. Put shortly:
as §3

For test [9], the system named is Candida albicans. Kind of test: Antifungal activity against Candida albicans assessed as shrinking of cell membrane by transmission electron microscopy. It counts as functional, organism-based. Put shortly:
as §3

Test [10] relates to Geotrichum candidum. Nature of the test: Ratio of compound to grisofulvin activity against Geotrichum candidum at 5 mg/ml after 24 to 48 hrs by agar diffusion technique. Format: functional.
For test [11], the system named is Bacillus subtilis. Kind of test: Antibacterial activity against Bacillus subtilis at 5 mg/ml after 24 to 48 hrs by agar diffusion technique. It counts as functional. Conditions: read-out: IZ. Put shortly:
(§5)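 Hole-plate diffusion on nutrient agar (pH 6.2) seeded with clinical bacterial isolates. 1 cm wells were filled with 100 of a 5 mg/ml DMSO solution, with DMSO-only control wells and amoxicilline as the reference. Plates were held at 4 °C for 1 h, then incubated at 37 °C. Inhibition zone diameter was read after 24–48 h.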

Test [12] concerns Candida albicans. Nature of the test: Antifungal activity against Candida albicans assessed as aggregation of lysed mitochondria by transmission electron microscopy. Format: functional, organism-based. Put shortly: as §3
Test [13] concerns Syncephalastrum racemosum. Nature of the test: Ratio of compound to grisofulvin activity against Syncephalastrum racemosum at 5 mg/ml after 24 to 48 hrs by agar diffusion technique. Format: functional.
Test [14] deals with Aspergillus fumigatus. Kind of test: Antifungal activity against Aspergillus fumigatus assessed as shrinking of cell membrane by transmission electron microscopy. It counts as functional, organism-based. The method, boiled down: as §3
Test [15] deals with Staphylococcus aureus. Nature of the test: Antibacterial activity against Staphylococcus aureus after 24 to 48 hrs by serial dilution technique. It counts as functional. The method, boiled down:
as §1

Test [16] relates to Aspergillus fumigatus. Nature of the test: Antifungal activity against Aspergillus fumigatus assessed as aggregation of lysed mitochondria by transmission electron microscopy. It counts as functional, organism-based. The method, boiled down:
as §3

Test [17] deals with Candida albicans. Kind of test: Antifungal activity against Candida albicans assessed as increase in thickness of hyphal cell wall and cell membrane by transmission electron microscopy. It counts as functional, organism-based. The method, boiled down:
as §3

Test [18] deals with Aspergillus fumigatus. Kind of test: Antifungal activity against Aspergillus fumigatus assessed as appearance of chlamydospore at 100 uL by microscopy. It counts as functional, organism-based. The method, boiled down: as §2
Test [19] concerns Pseudomonas aeruginosa. Kind of test: Ratio of compound to amoxicilline activity against Pseudomonas aeruginosa at 5 mg/ml after 24 to 48 hrs by agar diffusion technique. It counts as functional.
Test [20] concerns Candida albicans. Kind of test: Antifungal activity against Candida albicans assessed as distortion of cellular sub-organs by transmission electron microscopy. It counts as functional, organism-based. The method, boiled down: as §3
The subject of test [21] is Pseudomonas aeruginosa. Kind of test: Antibacterial activity against Pseudomonas aeruginosa at 5 mg/ml after 24 to 48 hrs by agar diffusion technique. It counts as functional. The following applies: read-out: IZ. The method, boiled down:
as §5

Test [22] relates to Candida albicans. Kind of test: Antifungal activity against Candida albicans at 5 mg/ml after 24 to 48 hrs by agar diffusion technique. Format: functional. The following applies: read-out: IZ. The method, boiled down: as §4
The test system of test [23] is Bacillus subtilis. Nature of the test: Ratio of compound to amoxicilline activity against Bacillus subtilis at 5 mg/ml after 24 to 48 hrs by agar diffusion technique. It counts as functional.
Test [24] deals with Staphylococcus aureus. Nature of the test: Antibacterial activity against Staphylococcus aureus at 5 mg/ml after 24 to 48 hrs by agar diffusion technique. Format: functional. Conditions: read-out: IZ. Put shortly:
as §5

The test system of test [25] is Staphylococcus aureus. Kind of test: Ratio of compound to amoxicilline activity against Staphylococcus aureus at 5 mg/ml after 24 to 48 hrs by agar diffusion technique. It counts as functional.
Test [26] concerns Aspergillus fumigatus. Kind of test: Ratio of compound to grisofulvin activity against Aspergillus fumigatus at 5 mg/ml after 24 to 48 hrs by agar diffusion technique. Format: functional.
Test [27] deals with Aspergillus fumigatus. Kind of test: Antifungal activity against Aspergillus fumigatus assessed as reduction in size of all morphological features by microscopy. It counts as functional, organism-based. The method, boiled down:
as §2

Test [28] has as its system Syncephalastrum racemosum. Kind of test: Antifungal activity against Syncephalastrum racemosum at 5 mg/ml after 24 to 48 hrs by agar diffusion technique. It counts as functional. Conditions: read-out: IZ. The method, boiled down: as §4
Test [29] concerns Escherichia coli. Kind of test: Ratio of compound to amoxicilline activity against Escherichia coli at 5 mg/ml after 24 to 48 hrs by agar diffusion technique. It counts as functional.
Test [30] has as its system Escherichia coli. Kind of test: Antibacterial activity against Escherichia coli at 5 mg/ml after 24 to 48 hrs by agar diffusion technique. It counts as functional. Conditions: read-out: IZ. Put shortly: as §5
Test [31] has as its system Geotrichum candidum. Kind of test: Antifungal activity against Geotrichum candidum at 5 mg/ml after 24 to 48 hrs by agar diffusion technique. Format: functional. The following applies: read-out: IZ. The method, boiled down: as §4

Values after ≈ are worked out from the molar mass of the structure shown. Active and inactive are the calls of the source.

Consider `COC1=CC(=O)C[C@@H](C)[C@]12Oc1c(Cl)c(OC)cc(OC)c1C2=O` [GRISEOFULVIN], for which the results for the MIC in the test with Aspergillus fumigatus [1] and in the test with Candida albicans [3] were 50 µg/mL (≈ 142 µM) and 75 µg/mL (≈ 213 µM), respectively. For the same compound, the result with Candida albicans [2] was Active.
For `CC(=N\NC(=O)c1oc2ccccc2c1C)/C(=N/Nc1ccc([N+](=O)[O-])cc1)N1CCCCC1`, the result in the test on Candida albicans [4], in the test with Aspergillus fumigatus [5], with Aspergillus fumigatus [8], with Candida albicans [9], with Candida albicans [12] and in the test with Aspergillus fumigatus [14] was Active. Also, the result with Aspergillus fumigatus [16], in the test with Candida albicans [17], in the test with Aspergillus fumigatus [18], in the test with Candida albicans [20] and with Aspergillus fumigatus [27] was Active. For the same compound, the Ratio in the test on Candida albicans [6] was determined as 1.8; in the test with Geotrichum candidum [10] it was 1.2; in [13], 1.16; in the test on Pseudomonas aeruginosa [19] it was 0.35; in the test on Bacillus subtilis [23], 0.83; in the test on Staphylococcus aureus [25], 0.87. Besides, the Ratio in the test on Aspergillus fumigatus [26] was 1.28; with Escherichia coli [29], 0.71. The zone of inhibition at 5000 µg/mL in the test with Aspergillus fumigatus [7] was found to be 32 mm; with Bacillus subtilis [11], 20 mm; in the test on Pseudomonas aeruginosa [21], 7 mm; with Candida albicans [22], 18 mm; in the test with Staphylococcus aureus [24], 26 mm; in test [28] it was 22 mm. Also, the zone of inhibition at 5000 µg/mL is 20 mm in the test on Escherichia coli [30] and 12 mm with Geotrichum candidum [31]. The MIC (commonly the smallest concentration in the dilution series that meets the test's criterion for growth inhibition) with Aspergillus fumigatus [1] stood at 25 µg/mL (≈ 54.1 µM); with Staphylococcus aureus [15] it was 75 µg/mL (≈ 162 µM); against Candida albicans [3], 75 µg/mL (≈ 162 µM).
